According to ChEMBL document CHEMBL1268917, “Synthesis and biological evaluation of radio-iodinated benzimidazoles as SPECT imaging agents for NR2B subtype of NMDA receptor” (Bioorg Med Chem, 2010):

Key:
[1] = Octanol-buffer partition coefficient, log D of the compound at pH 7.4; assay type: physicochemical
[2] = target: Glutamate receptor ionotropic, NMDA 2B (Rattus norvegicus, UniProt Q00960); experiment: Displacement of [3H]ifenprodil from NR2B receptor in rat cortical synaptic membranes; assay type: cell membranes, Membrane
Glutamate receptor ionotropic, NMDA 2B, sequence (Q00960 whole entry): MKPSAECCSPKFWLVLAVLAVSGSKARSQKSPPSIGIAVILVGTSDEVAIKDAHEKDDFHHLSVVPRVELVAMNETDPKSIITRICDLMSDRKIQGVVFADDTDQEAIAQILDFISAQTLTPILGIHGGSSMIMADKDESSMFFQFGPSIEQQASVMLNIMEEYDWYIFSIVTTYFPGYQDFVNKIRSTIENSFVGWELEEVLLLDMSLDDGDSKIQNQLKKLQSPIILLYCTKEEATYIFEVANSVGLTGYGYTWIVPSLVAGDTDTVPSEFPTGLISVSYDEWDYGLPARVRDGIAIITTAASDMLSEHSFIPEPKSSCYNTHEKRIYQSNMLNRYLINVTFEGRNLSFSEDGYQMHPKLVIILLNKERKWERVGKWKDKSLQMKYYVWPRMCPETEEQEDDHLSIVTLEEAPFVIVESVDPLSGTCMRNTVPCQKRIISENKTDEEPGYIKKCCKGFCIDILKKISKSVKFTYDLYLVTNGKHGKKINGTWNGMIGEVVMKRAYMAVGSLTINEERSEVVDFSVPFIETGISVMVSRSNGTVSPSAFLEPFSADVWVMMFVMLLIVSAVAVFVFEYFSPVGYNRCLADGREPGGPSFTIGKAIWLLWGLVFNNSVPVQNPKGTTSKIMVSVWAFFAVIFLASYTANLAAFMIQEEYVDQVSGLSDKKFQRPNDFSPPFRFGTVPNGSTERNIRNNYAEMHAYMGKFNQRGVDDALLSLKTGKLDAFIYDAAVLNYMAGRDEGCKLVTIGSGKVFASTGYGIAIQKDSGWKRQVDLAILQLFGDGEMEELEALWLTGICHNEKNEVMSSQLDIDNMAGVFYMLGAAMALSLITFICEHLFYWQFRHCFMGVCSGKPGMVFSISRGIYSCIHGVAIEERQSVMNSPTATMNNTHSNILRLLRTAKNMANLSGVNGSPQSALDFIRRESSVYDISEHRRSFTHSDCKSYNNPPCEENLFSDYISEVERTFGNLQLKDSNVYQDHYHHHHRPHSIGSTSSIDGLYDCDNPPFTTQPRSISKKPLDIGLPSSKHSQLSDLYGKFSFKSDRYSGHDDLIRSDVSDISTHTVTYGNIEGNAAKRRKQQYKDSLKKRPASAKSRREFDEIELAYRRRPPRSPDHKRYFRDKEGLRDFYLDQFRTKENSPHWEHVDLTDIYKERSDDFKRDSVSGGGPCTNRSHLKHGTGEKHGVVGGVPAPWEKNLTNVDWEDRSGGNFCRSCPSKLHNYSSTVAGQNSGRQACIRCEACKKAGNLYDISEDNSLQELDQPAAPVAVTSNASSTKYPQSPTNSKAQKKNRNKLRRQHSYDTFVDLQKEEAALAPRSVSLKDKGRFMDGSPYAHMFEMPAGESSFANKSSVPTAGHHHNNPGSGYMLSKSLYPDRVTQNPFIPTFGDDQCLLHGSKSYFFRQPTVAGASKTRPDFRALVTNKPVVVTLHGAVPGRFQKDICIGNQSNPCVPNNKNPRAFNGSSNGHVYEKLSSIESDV

[3] = Lipophilicity, log P of the compound; assay type: physicochemical; settings: octanol/water
[4] = target: Glutamate receptor ionotropic, NMDA 2B (Rattus norvegicus) (UniProt Q00960); experiment: Binding affinity to NR2B receptor in rat cerebral cortex at 0.09 to 0.14 nM after 30 mins by autoradiography in presence of DTG relative to control; assay type: tissue-based; settings: tested as the 125I-labelled form
Glutamate receptor ionotropic, NMDA 2B (Rattus norvegicus), sequence (Q00960 27-1482 limits assumed): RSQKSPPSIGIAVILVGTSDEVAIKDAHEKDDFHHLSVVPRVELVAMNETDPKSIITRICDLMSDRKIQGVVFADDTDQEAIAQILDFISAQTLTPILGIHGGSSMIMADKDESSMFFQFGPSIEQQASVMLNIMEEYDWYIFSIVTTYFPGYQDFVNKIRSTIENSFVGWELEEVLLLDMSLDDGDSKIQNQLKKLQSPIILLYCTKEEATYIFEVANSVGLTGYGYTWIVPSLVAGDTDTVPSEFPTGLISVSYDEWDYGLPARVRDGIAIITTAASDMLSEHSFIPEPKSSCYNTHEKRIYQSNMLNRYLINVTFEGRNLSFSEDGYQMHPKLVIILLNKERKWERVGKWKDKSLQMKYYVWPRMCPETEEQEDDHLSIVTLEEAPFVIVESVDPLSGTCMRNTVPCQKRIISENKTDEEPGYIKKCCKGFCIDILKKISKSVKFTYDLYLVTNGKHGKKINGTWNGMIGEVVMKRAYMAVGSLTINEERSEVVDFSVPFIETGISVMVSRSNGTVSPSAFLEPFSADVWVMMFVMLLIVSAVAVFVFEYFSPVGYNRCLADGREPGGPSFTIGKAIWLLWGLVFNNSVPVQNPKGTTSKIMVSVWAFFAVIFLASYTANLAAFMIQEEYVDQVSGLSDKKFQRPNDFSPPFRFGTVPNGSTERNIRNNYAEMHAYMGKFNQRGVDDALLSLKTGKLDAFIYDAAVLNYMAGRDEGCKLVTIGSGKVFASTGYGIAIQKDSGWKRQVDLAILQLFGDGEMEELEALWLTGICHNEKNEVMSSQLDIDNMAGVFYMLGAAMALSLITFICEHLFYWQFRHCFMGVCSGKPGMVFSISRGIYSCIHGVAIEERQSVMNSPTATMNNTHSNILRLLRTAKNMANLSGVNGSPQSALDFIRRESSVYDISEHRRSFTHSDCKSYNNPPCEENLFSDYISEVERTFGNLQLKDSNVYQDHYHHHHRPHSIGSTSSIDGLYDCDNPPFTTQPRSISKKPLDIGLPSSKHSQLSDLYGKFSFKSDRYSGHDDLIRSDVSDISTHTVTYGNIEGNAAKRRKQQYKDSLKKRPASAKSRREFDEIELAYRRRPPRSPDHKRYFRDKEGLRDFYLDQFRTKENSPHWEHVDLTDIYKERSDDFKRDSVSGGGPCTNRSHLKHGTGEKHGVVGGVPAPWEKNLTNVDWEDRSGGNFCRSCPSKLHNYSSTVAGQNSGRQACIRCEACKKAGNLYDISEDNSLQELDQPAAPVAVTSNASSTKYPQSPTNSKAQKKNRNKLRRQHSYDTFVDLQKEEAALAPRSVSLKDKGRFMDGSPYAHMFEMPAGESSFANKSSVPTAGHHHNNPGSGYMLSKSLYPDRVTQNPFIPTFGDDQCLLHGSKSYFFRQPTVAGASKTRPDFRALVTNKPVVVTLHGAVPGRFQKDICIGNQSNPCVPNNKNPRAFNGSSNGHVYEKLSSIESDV
How it was run: (§1)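 Rinsed three times 3 min in cold buffer with 1% BSA, dipped in cold water, air-dried, exposed to imaging plates; PSL per mm² in ROIs. Expressed as % control binding; at least triplicate slices from three rats.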

[5] = target: Glutamate receptor ionotropic, NMDA 2B (Rattus norvegicus) (UniProt Q00960); experiment: Binding affinity to NR2B receptor in rat hippocampus at 0.09 to 0.14 nM after 30 mins by autoradiography in presence of prazosin relative to control; assay type: tissue-based; settings: tested as the 125I-labelled form; how it was run: as §1
[6] = target: Glutamate receptor ionotropic, NMDA 2B (Rattus norvegicus) (UniProt Q00960); experiment: Binding affinity to NR2B receptor in rat hippocampus at 0.09 to 0.14 nM after 30 mins by autoradiography in presence of DTG relative to control; assay type: tissue-based; settings: tested as the 125I-labelled form; how it was run: as §1
[7] = target: Glutamate receptor ionotropic, NMDA 2B (Rattus norvegicus) (UniProt Q00960); experiment: Binding affinity to NR2B receptor in rat hippocampus at 0.09 to 0.14 nM after 30 mins by autoradiography in presence of Ro-256981 relative to control; assay type: tissue-based; settings: tested as the 125I-labelled form; how it was run: as §1
[8] = target: Glutamate receptor ionotropic, NMDA 2B (Rattus norvegicus) (UniProt Q00960); experiment: Binding affinity to NR2B receptor in rat cerebellum at 0.09 to 0.14 nM after 30 mins by autoradiography in presence of prazosin relative to control; assay type: tissue-based; settings: tested as the 125I-labelled form; how it was run: as §1
[9] = target: Glutamate receptor ionotropic, NMDA 2B (Rattus norvegicus) (UniProt Q00960); experiment: Binding affinity to NR2B receptor in rat cerebral cortex at 0.09 to 0.14 nM after 30 mins by autoradiography in presence of prazosin relative to control; assay type: tissue-based; settings: tested as the 125I-labelled form; how it was run: as §1
[10] = target: Glutamate receptor ionotropic, NMDA 2B (Rattus norvegicus) (UniProt Q00960); experiment: Binding affinity to NR2B receptor in rat cerebellum at 0.09 to 0.14 nM after 30 mins by autoradiography in presence of DTG relative to control; assay type: tissue-based; settings: tested as the 125I-labelled form; how it was run: as §1
[11] = target: Glutamate receptor ionotropic, NMDA 2B (Rattus norvegicus) (UniProt Q00960); experiment: Binding affinity to NR2B receptor in rat cerebral cortex at 0.09 to 0.14 nM after 30 mins by autoradiography in presence of Ro-256981 relative to control; assay type: tissue-based; settings: tested as the 125I-labelled form; how it was run: as §1
[12] = target: Glutamate receptor ionotropic, NMDA 2B (Rattus norvegicus) (UniProt Q00960); experiment: Binding affinity to NR2B receptor in rat cerebellum at 0.09 to 0.14 nM after 30 mins by autoradiography in presence of Ro-256981 relative to control; assay type: tissue-based; settings: tested as the 125I-labelled form; how it was run: as §1

**Q.** For `Oc1ccc2nc(CN3CCC(Oc4ccc(I)cc4)CC3)[nH]c2c1`, which logD [1] is on record?
**A.** 3.74

**Q.** And the Ki [2]?
**A.** 32.5 nM

**Q.** Which results are given for `Oc1ccc2nc(CN3CCC(Cc4ccc(I)cc4)CC3)[nH]c2c1`?
**A.** logD [1]: 3.95; logP [3]: 3.95; Activity [4]: 93.5%; Activity [5]: 92.6%; Activity [6]: 105%; Activity [7]: 50.9%; Ki [2]: 7.28 nM; Activity [8]: 103%; Activity [9]: 95.6%; Activity [10]: 101%; Activity [11]: 58.3%; Activity [12]: 91.8%

**Q.** Which Ki [2] does the source give for `Oc1ccc2nc(CN3CCC(Cc4ccccc4)CC3)[nH]c2c1` here?
**A.** 3.09 nM
